From ChEMBL document CHEMBL1142148, “Antibiotic susceptibility profile of bifidobacteria as affected by oxgall, acid, and hydrogen peroxide stress” (2007)
In brackets after ≈: the same amount, converted by molar mass.

Experiments:
[1] = system: Bifidobacterium animalis; test: Antimicrobial activity against Bifidobacterium animalis ATCC 27536; format: functional
Outline: (§1)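 Broth microdilution in MRS plus 0.05% L-cysteine-HCl. Mid-log culture adjusted to OD650 0.1, giving about 2.5 × 10^4 to 5.0 × 10^4 CFU/well, then added to twofold serial dilutions of agent. Plates incubated anaerobically at 37°C for 18 h and read at OD650. MIC is the lowest concentration matching the uninoculated blank OD, taken as the median of four repeats.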

[2] = system: Bifidobacterium bifidum; test: Antimicrobial activity against Bifidobacterium bifidum R0071; format: functional; outline: as §1
[3] = system: Bifidobacterium bifidum; test: Antimicrobial activity against Bifidobacterium bifidum ATCC 15696; format: functional; outline: as §1
[4] = system: Bifidobacterium bifidum; test: Antimicrobial activity against Bifidobacterium bifidum BB12; format: functional; outline: as §1
[5] = system: Bifidobacterium breve; test: Antimicrobial activity against Bifidobacterium breve ATCC 15700; format: functional; outline: as §1
[6] = Antimicrobial activity against Bifidobacterium infantis ATCC 15697; format: functional, Bifidobacterium longum subsp. infantis; conditions: Bifidobacterium longum; outline: as §1
[7] = system: Bifidobacterium longum; test: Antimicrobial activity against Bifidobacterium longum ATCC 15708; format: functional; outline: as §1
[8] = system: Bifidobacterium longum; test: Antimicrobial activity against Bifidobacterium longum R0175; format: functional; outline: as §1
[9] = system: Bifidobacterium longum; test: Antimicrobial activity against Bifidobacterium longum P/N 601377; format: functional; outline: as §1
[10] = system: Bifidobacterium pseudolongum; test: Antimicrobial activity against Bifidobacterium pseudolongum ATCC 25562; format: functional; outline: as §1
[11] = system: Bifidobacterium thermophilum; test: Antimicrobial activity against Bifidobacterium thermophilum ATCC 25866; format: functional; outline: as §1
[12] = system: Bifidobacterium breve; test: Antimicrobial activity against Bifidobacterium breve R0070; format: functional; outline: as §1
[13] = system: Bifidobacterium animalis; test: Antimicrobial activity against 60 min 1 M HCl-stressed Bifidobacterium animalis ATCC 27536 after 18 hrs; format: functional
Outline: (§2)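 Mid-log MRS culture pelleted and resuspended in MRS broth brought to pH 2.0 with 1 M HCl, held anaerobically at 37°C for 60 min, then subcultured in MRS (pH 6.5) for 24 h anaerobically before MIC testing by broth microdilution (as for unstressed cells). Table footnote gives 18 h anaerobic regrowth after the stress. MIC is the median of four repetitions.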

[14] = system: Bifidobacterium bifidum; test: Antimicrobial activity against 60 min 1 M HCl-stressed Bifidobacterium bifidum R0071 after 18 hrs; format: functional; outline: as §2
[15] = system: Bifidobacterium bifidum; test: Antimicrobial activity against 60 min 1 M HCl-stressed Bifidobacterium bifidum BB12 after 18 hrs; format: functional; outline: as §2
[16] = system: Bifidobacterium breve; test: Antimicrobial activity against 60 min 1 M HCl-stressed Bifidobacterium breve ATCC 15700 after 18 hrs; format: functional; outline: as §2
[17] = system: Bifidobacterium breve; test: Antimicrobial activity against 60 min 1 M HCl-stressed Bifidobacterium breve R0070 after 18 hrs; format: functional; outline: as §2
[18] = Antimicrobial activity against 60 min 1 M HCl-stressed Bifidobacterium infantis ATCC 15697 after 18 hrs; format: functional, Bifidobacterium longum subsp. infantis; conditions: Bifidobacterium longum; outline: as §2
[19] = system: Bifidobacterium longum; test: Antimicrobial activity against 60 min 1 M HCl-stressed Bifidobacterium longum ATCC 15707 after 18 hrs; format: functional; outline: as §2
[20] = system: Bifidobacterium longum; test: Antimicrobial activity against 60 min 1 M HCl-stressed Bifidobacterium longum R0175 after 18 hrs; format: functional; outline: as §2
[21] = system: Bifidobacterium longum; test: Antimicrobial activity against 60 min 1 M HCl-stressed Bifidobacterium longum P/N 601377 after 18 hrs; format: functional; outline: as §2
[22] = system: Bifidobacterium pseudolongum; test: Antimicrobial activity against 60 min 1 M HCl-stressed Bifidobacterium pseudolongum ATCC 25562 after 18 hrs; format: functional; outline: as §2
[23] = system: Bifidobacterium thermophilum; test: Antimicrobial activity against 60 min 1 M HCl-stressed Bifidobacterium thermophilum ATCC 25866 after 18 hrs; format: functional; outline: as §2
[24] = system: Bifidobacterium animalis; test: Antimicrobial activity against 90 mins oxgall-stressed Bifidobacterium animalis ATCC 27536 after 18 hrs; format: functional
Outline: (§3)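 Cells pelleted from mid-log MRS culture and resuspended in MRS (initial pH 6.5) with 0.3% (wt/vol) oxgall for 90 min anaerobically at 37°C. They were then regrown in MRS pH 6.5 for 24 h (footnote: 18 h) anaerobically and tested for MIC by the same broth microdilution assay. Median of four repetitions.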

[25] = system: Bifidobacterium bifidum; test: Antimicrobial activity against 90 mins oxgall-stressed Bifidobacterium bifidum R0071 after 18 hrs; format: functional; outline: as §3
[26] = system: Bifidobacterium bifidum; test: Antimicrobial activity against 90 mins oxgall-stressed Bifidobacterium bifidum ATCC 15696 after 18 hrs; format: functional; outline: as §3
[27] = system: Bifidobacterium bifidum; test: Antimicrobial activity against 90 mins oxgall-stressed Bifidobacterium bifidum BB12 after 18 hrs; format: functional; outline: as §3
[28] = system: Bifidobacterium breve; test: Antimicrobial activity against 90 mins oxgall-stressed Bifidobacterium breve ATCC 15700 after 18 hrs; format: functional; outline: as §3
[29] = system: Bifidobacterium breve; test: Antimicrobial activity against 90 mins oxgall-stressed Bifidobacterium breve R0070 after 18 hrs; format: functional; outline: as §3
[30] = Antimicrobial activity against 90 mins oxgall-stressed Bifidobacterium infantis ATCC 15697 after 18 hrs; format: functional, Bifidobacterium longum subsp. infantis; conditions: Bifidobacterium longum; outline: as §3
[31] = system: Bifidobacterium longum; test: Antimicrobial activity against 90 mins oxgall-stressed Bifidobacterium longum ATCC 15707 after 18 hrs; format: functional; outline: as §3
[32] = system: Bifidobacterium longum; test: Antimicrobial activity against 90 mins oxgall-stressed Bifidobacterium longum ATCC 15708 after 18 hrs; format: functional; outline: as §3
[33] = system: Bifidobacterium longum; test: Antimicrobial activity against Bifidobacterium longum ATCC 15707; format: functional; outline: as §1
[34] = system: Bifidobacterium longum; test: Antimicrobial activity against 90 mins oxgall-stressed Bifidobacterium longum R0175 after 18 hrs; format: functional; outline: as §3
[35] = system: Bifidobacterium longum; test: Antimicrobial activity against 90 mins oxgall-stressed Bifidobacterium longum P/N 601377 after 18 hrs; format: functional; outline: as §3
[36] = system: Bifidobacterium pseudolongum; test: Antimicrobial activity against 90 mins oxgall-stressed Bifidobacterium pseudolongum ATCC 25562 after 18 hrs; format: functional; outline: as §3
[37] = system: Bifidobacterium thermophilum; test: Antimicrobial activity against 90 mins oxgall-stressed Bifidobacterium thermophilum ATCC 25866 after 18 hrs; format: functional; outline: as §3
[38] = system: Bifidobacterium animalis; test: Antimicrobial activity against 90 mins hydrogen peroxide-stressed Bifidobacterium animalis ATCC 27536 after 18 hrs; format: functional
Outline: (§4)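 Stress applied for 90 min at 37°C under anaerobic conditions, using MRS (initial pH 6.5) containing H2O2 at each strain's own inhibitory concentration. The H2O2 level was set beforehand by microplate tolerance testing. Challenged cells were regrown in MRS for 24 h (footnote: 18 h) before MIC testing by broth microdilution. Median of four repetitions.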

[39] = system: Bifidobacterium bifidum; test: Antimicrobial activity against 90 mins hydrogen peroxide-stressed Bifidobacterium bifidum R0071 after 18 hrs; format: functional; outline: as §4
[40] = system: Bifidobacterium bifidum; test: Antimicrobial activity against 90 mins hydrogen peroxide-stressed Bifidobacterium bifidum BB12 after 18 hrs; format: functional; outline: as §4
[41] = system: Bifidobacterium breve; test: Antimicrobial activity against 90 mins hydrogen peroxide-stressed Bifidobacterium breve ATCC 15700 after 18 hrs; format: functional; outline: as §4
[42] = system: Bifidobacterium breve; test: Antimicrobial activity against 90 mins hydrogen peroxide-stressed Bifidobacterium breve R0070 after 18 hrs; format: functional; outline: as §4
[43] = system: Bifidobacterium longum; test: Antimicrobial activity against 90 mins hydrogen peroxide-stressed Bifidobacterium longum ATCC 15707 after 18 hrs; format: functional; outline: as §4
[44] = system: Bifidobacterium longum; test: Antimicrobial activity against 90 mins hydrogen peroxide-stressed Bifidobacterium longum ATCC 15708 after 18 hrs; format: functional; outline: as §4
[45] = system: Bifidobacterium longum; test: Antimicrobial activity against 90 mins hydrogen peroxide-stressed Bifidobacterium longum R0175 after 18 hrs; format: functional; outline: as §4
[46] = system: Bifidobacterium longum; test: Antimicrobial activity against 90 mins hydrogen peroxide-stressed Bifidobacterium longum P/N 601377 after 18 hrs; format: functional; outline: as §4
[47] = system: Bifidobacterium thermophilum; test: Antimicrobial activity against 90 mins hydrogen peroxide-stressed Bifidobacterium thermophilum ATCC 25866 after 18 hrs; format: functional; outline: as §4

MIC [1]: 3.9 µg/mL (≈ 5.31 µM) | MIC [2]: 1.9 µg/mL (≈ 2.59 µM) | MIC [3]: 7.8 µg/mL (≈ 10.6 µM) | MIC [4]: 15.6 µg/mL (≈ 21.3 µM) | MIC [5]: 1.95 µg/mL (≈ 2.66 µM) | MIC [6]: 15.6 µg/mL (≈ 21.3 µM) | MIC [7]: 3.9 µg/mL (≈ 5.31 µM) | MIC [8]: 0.98 µg/mL (≈ 1.34 µM) | MIC [9]: 0.98 µg/mL (≈ 1.34 µM) | MIC [10]: 3.9 µg/mL (≈ 5.31 µM) | MIC [11]: 0.98 µg/mL (≈ 1.34 µM) | MIC [12]: 0.98 µg/mL (≈ 1.34 µM) | MIC [13]: 1.9 µg/mL (≈ 2.59 µM) | MIC [14]: 0.98 µg/mL (≈ 1.34 µM) | MIC [15]: 3.9 µg/mL (≈ 5.31 µM) | MIC [16]: 3.9 µg/mL (≈ 5.31 µM) | MIC [17]: 0.98 µg/mL (≈ 1.34 µM) | MIC [18]: 3.9 µg/mL (≈ 5.31 µM) | MIC [19]: 0.98 µg/mL (≈ 1.34 µM) | MIC [20]: 0.98 µg/mL (≈ 1.34 µM) | MIC [21]: 0.98 µg/mL (≈ 1.34 µM) | MIC [22]: 3.9 µg/mL (≈ 5.31 µM) | MIC [23]: 0.98 µg/mL (≈ 1.34 µM) | MIC [24]: 1.9 µg/mL (≈ 2.59 µM) | MIC [25]: 3.9 µg/mL (≈ 5.31 µM) | MIC [26]: 3.9 µg/mL (≈ 5.31 µM) | MIC [27]: 3.9 µg/mL (≈ 5.31 µM) | MIC [28]: 0.98 µg/mL (≈ 1.34 µM) | MIC [29]: 0.98 µg/mL (≈ 1.34 µM) | MIC [30]: 3.9 µg/mL (≈ 5.31 µM) | MIC [31]: 3.9 µg/mL (≈ 5.31 µM) | MIC [32]: 1.9 µg/mL (≈ 2.59 µM) | MIC [33]: 0.98 µg/mL (≈ 1.34 µM) | MIC [34]: 1.9 µg/mL (≈ 2.59 µM) | MIC [35]: 3.9 µg/mL (≈ 5.31 µM) | MIC [36]: 3.9 µg/mL (≈ 5.31 µM) | MIC [37]: 3.9 µg/mL (≈ 5.31 µM) | MIC [38]: 0.98 µg/mL (≈ 1.34 µM) | MIC [39]: 500 µg/mL (≈ 681 µM) | MIC [40]: 0.98 µg/mL (≈ 1.34 µM) | MIC [41]: 0.98 µg/mL (≈ 1.34 µM) | MIC [42]: 0.98 µg/mL (≈ 1.34 µM) | MIC [43]: 0.98 µg/mL (≈ 1.34 µM) | MIC [44]: 0.98 µg/mL (≈ 1.34 µM) | MIC [45]: 0.98 µg/mL (≈ 1.34 µM) | MIC [46]: 1.9 µg/mL (≈ 2.59 µM) | MIC [47]: 0.98 µg/mL (≈ 1.34 µM)
SMILES: CC[C@H]1OC(=O)[C@H](C)[C@@H](O[C@H]2C[C@@](C)(OC)[C@@H](O)[C@H](C)O2)[C@H](C)[C@@H](O[C@@H]2O[C@H](C)C[C@H](N(C)C)[C@H]2O)[C@](C)(O)C[C@@H](C)C(=O)[C@H](C)[C@@H](O)[C@]1(C)O [ERYTHROMYCIN]
